The text below walks through data of ChEMBL document CHEMBL4376891, “Benzenesulfonamide Derivatives as Calcium/Calmodulin-Dependent Protein Kinase Inhibitors and Antiviral Agents against Dengue and Zika Virus Infections” (J Med Chem, 2020).

The source made the active and inactive calls. No cut-off for these calls is given here.

Assay [1] concerns Zika virus. Briefly: Antiviral activity against Zika virus infected in Stat1-/- mouse assessed as improvement in overall mouse survival at 4 to 8 mg/kg, po dosed 8 hrs after infection and ending at day 6 after infection (8 hrs delay) relative to control. Type of assay: functional, organism-based. The essentials:
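Stat1-/- mice, 6 weeks old, infected sc in the footpad with 5x10⁴ PFU of ZIKV PRVABC59. Oral dosing at 4 or 8 mg/kg/day, or PBS, started 8 h post-infection and ran daily up to day 6; n = 5. Survival was monitored for 12 d, with T50 by log-rank test.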

For assay [2], the system named is Zika virus. To be noted: 3.125 to 6.25 uM.
Assay [3] has as its system dengue virus type 2. The experiment in a line: Antiviral activity against Dengue virus 2 infected in human BE(2)-C cells assessed as NS3 protein expression at 0.78 uM incubated for 48 hrs by Western blot analysis (reference value: 100%). Type of assay: functional. The essentials:
(§1)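 BE(2)C neuroblastoma cells in RPMI 1640 with 10% FBS were infected with DENV-2 PL046 at MOI 0.1 for 48 h, without or with compound at increasing concentrations. NS3 was immunoblotted with actin as loading control. The NS3:actin densitometry ratio was expressed as % of the DMSO control. Mean ± SD of 3 independent experiments.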
On the technique in general: In western blotting, separated proteins are transferred to a membrane and probed.

The next assay has as its system Sindbis virus. Briefly: Antiviral activity of eGFP-fused Sindbis virus infected in human HMC3 cells at 0.781 to 12.5 uM incubated for 24 hrs by immunofluorescence microscopy. Type of assay: functional, organism-based.
In assay [4] the test system is dengue virus type 2. The experiment in a line: Antiviral activity against DENV-2 NGC-N infected in Stat1-/- mouse assessed as improvement in overall mouse survival at 4 mg/kg, po dosed 8 hrs after infection and ending at day 6 after infection (8 hrs delay) relative to control. Type of assay: functional.
Assay [5] deals with dengue virus type 2. Briefly: Antiviral activity against Dengue virus 2 infected in human BE(2)-C cells assessed as suppression of viral-induced CaMKIIalpha activation at 3.125 uM incubated for 4 hrs by confocal microscopy. Type of assay: functional, organism-based.
Assay [6] relates to Zika virus. Briefly: Antiviral activity against Zika virus infected in human BE(2)-C cells assessed as NS3 protein expression at 3.125 uM treated during 3 to 24 hrs post infection by Western blot analysis (reference value: 100%). Type of assay: functional. The method in brief:
(§2)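 Time-of-addition design: BE(2)C cells were infected with DENV-2 or ZIKV at MOI 1. Compound at 3.125 or 6.25 μM was present either during adsorption (0–3 hpi) or afterward (3–24 hpi). Viral protein was immunoblotted against actin, with the ratio as % of the solvent control.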

The test system of assay [7] is dengue virus type 2. The experiment in a line: Antiviral activity against Dengue virus 2 infected in human BE(2)-C cells transfected with shLacZ assessed as NS3 protein expression at 6.25 uM incubated for 48 hrs by Western blot analysis (reference value: 100%). The assay is classed as functional.
The next assay concerns Influenza A virus. The experiment in a line: Antiviral activity of Influenza A virus (H1N1) infected in human HMC3 cells assessed as reduction in nucleoprotein protein expression at 0.781 to 12.5 uM incubated for 24 hrs by immunofluorescence microscopy. The assay is classed as functional, organism-based.
Assay [8] concerns dengue virus type 2. Briefly: Antiviral activity against Dengue virus 2 infected in human BE(2)-C cells assessed as NS3 protein expression incubated for 48 hrs by Western blot analysis. The assay is classed as functional, organism-based. The method in brief:
as §1

Assay [9] deals with dengue virus type 2. Briefly: Antiviral activity against Dengue virus 2 infected in human BE(2)-C cells assessed as NS3 protein expression at 1.56 uM incubated for 48 hrs by Western blot analysis (reference value: 100%). The assay is classed as functional. The method in brief:
as §1

In assay [10] the test system is dengue virus type 2. Briefly: Antiviral activity against Dengue virus 2 infected in human BE(2)-C cells assessed as NS3 protein expression at 3.125 uM incubated for 48 hrs by Western blot analysis (reference value: 100%). The assay is classed as functional. The method in brief:
as §1

Assay [11] has as its system Zika virus. The experiment in a line: Antiviral activity against Zika virus infected in human BE(2)-C cells assessed as suppression of viral-induced CaMKIIalpha activation at 3.125 uM incubated for 4 hrs by confocal microscopy. The assay is classed as functional, organism-based.
Assay [12] relates to dengue virus type 2. The experiment in a line: Antiviral activity against Dengue virus 2 infected in human HMC3 cells assessed as reduction in NS3 protein expression at 1.56 to 12.5 uM incubated for 24 hrs by immunofluorescence microscopy. Type of assay: functional, organism-based.
For assay [13], the system named is Zika virus. Briefly: Antiviral activity against Zika virus infected in human BE(2)-C cells assessed as NS3 protein expression at 6.25 uM treated during 3 to 24 hrs post infection by Western blot analysis (reference value: 100%). The assay is classed as functional. The essentials:
as §2

The subject of assay [14] is Zika virus. Briefly: Antiviral activity against Zika virus infected in human BE(2)-C cells transfected with shCaMKIIalpha assessed as NS3 protein expression at 3.125 uM incubated for 48 hrs by Western blot analysis (reference value: 100%). The assay is classed as functional.
For assay [15], the system named is Zika virus. Briefly: Antiviral activity against Zika virus infected in human BE(2)-C cells assessed as NS3 protein expression at 12.5 uM incubated for 48 hrs by Western blot analysis (reference value: 100%). Type of assay: functional. The essentials: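 BE(2)C cells were infected with ZIKV PRVABC59 at MOI 0.1 for 48 h, with or without compound at increasing concentrations. Viral protein was immunoblotted with actin as loading control. The band-density ratio was given as % of the solvent control. Mean ± SD, 3 independent experiments.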

Assay [16] relates to dengue virus type 2. The experiment in a line: Antiviral activity against Dengue virus 2 infected in human BE(2)-C cells transfected with shCaMKIIalpha assessed as NS3 protein expression at 6.25 uM incubated for 48 hrs by Western blot analysis (reference value: 100%). Type of assay: functional.
The test system of assay [17] is dengue virus type 2. Briefly: Antiviral activity against Dengue virus 2 infected in human BE(2)-C cells transfected with shLacZ assessed as NS3 protein expression at 3.125 uM incubated for 48 hrs by Western blot analysis (reference value: 100%). Type of assay: functional.
The test system of assay [18] is dengue virus type 2. The experiment in a line: Antiviral activity against Dengue virus 2 infected in human BE(2)-C cells assessed as NS3 protein expression at 6.25 uM incubated for 48 hrs by Western blot analysis (reference value: 100%). The assay is classed as functional. The method in brief: as §1
The test system of assay [19] is Zika virus. Briefly: Antiviral activity against Zika virus infected in human BE(2)-C cells assessed as reduction inNS3 protein expression at 3.125 to 6.25 uM treated during 0 to 3 hrs post infection by Western blot analysis. The assay is classed as functional, organism-based. The essentials: as §2
Assay [20] has as its system Zika virus. Briefly: Antiviral activity against Zika virus infected in Stat1-/- mouse assessed as time delay in virus-induced mouse mortality at 8 mg/kg/day, po dosed immediately following viral infection followed by daily dosing for 6 days (reference value: 13 days). The assay is classed as functional.
The subject of assay [21] is Zika virus. Briefly: Antiviral activity against Zika virus infected in Stat1-/- mouse assessed as reduction in viral load at 4 to 8mg/kg/day, po dosed immediately following viral infection followed by daily dosing for 3 days. Type of assay: functional, organism-based. The essentials: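 Stat1-/- mice infected with DENV-2 NGC-N (1x10⁵ PFU iv) or ZIKV PRVABC59 (5x10⁴ PFU sc, footpad), with oral dosing or PBS starting immediately. Serum was taken from the submandibular vein on day 3 post-infection. Viremia was measured by plaque assay and reported as individual values and mean; n = 5.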

Assay [22] relates to Zika virus. Briefly: Antiviral activity against Zika virus infected in human BE(2)-C cells assessed as NS3 protein expression at 3.125 uM treated during 0 to 3 hrs post infection by Western blot analysis (reference value: 100%). Type of assay: functional. The method in brief:
as §2

With `COc1ccc(S(=O)(=O)N(CCCC(=O)C2CCCCCC2)c2ccccc2)cc1`, the result in the assay on Zika virus [1] was inactive. Moreover, the inhibition entry in the assay on Zika virus [2] is “inactive”. Moreover, the Activity with dengue virus type 2 [3] is 85.4%; with dengue virus type 2 [4] it was 40%; in the assay on Zika virus [6], 97.2%; in the assay on dengue virus type 2 [7] it was 34.6%; in the assay on dengue virus type 2 [8], “Dose-dependent effect”; in the assay on dengue virus type 2 [9], 75.2%. Moreover, the Activity in the assay with dengue virus type 2 [10] came to 54.5%; in the assay on Zika virus [13], 79.5%; with Zika virus [14] it was 101%; in the assay on Zika virus [15] it was 0.1%; in the assay on dengue virus type 2 [16], 75.4%; with dengue virus type 2 [17], 62.2%. The Activity in the assay on dengue virus type 2 [18] was 23.1%; in the assay on Zika virus [19], “Dose-dependent effect”; in the assay with Zika virus [22] it was 60.1%. In addition, the result in the assay on Sindbis virus, with dengue virus type 2 [5], in the assay on Influenza A virus, in the assay with Zika virus [11], in the assay on dengue virus type 2 [12] and in the assay on Zika virus [21] was Active. The Time in the assay with Zika virus [20] was 18 days.
